Measurements from publication PMC11143505 (Acta Pharmaceutica Sinica. B, 2024).

Key:
insulin receptor = insulin receptor (Mus musculus, UniProt P15208); test: Cell-based insulin receptor activation assay; settings: C2C12 cells, phospho-AKT (Ser473) HTRF; relative to native insulin = 100%
healthy C57BL/6 mice = test: Hypoglycemia effect in fasted healthy mice; type: in vivo; settings: for number of mice died from hypoglycemia / dose at which mice started to suffer from notable hypoglycemia: n = 6
Outline: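 Tail-vein glucose was read by glucose meter at 30 min and 1–6 h. Hypoglycaemic effect was the area above the glycaemic curve and below 3.3 mmol/L. Survival was recorded at 10 U/kg. One-way ANOVA with Tukey test.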

[1] = tested on: STZ-induced diabetic mice; test: Glycemic control in STZ-induced type 1 diabetic mice with IPGTT; type: in vivo; settings: s.c.; for number of mice experiencing hypoglycemia within 4 h post-injection / time for blood glucose to drop to the normoglycemic range: n = 6; for time for blood glucose to drop to the normoglycemic range: fasted STZ diabetic mice; for response to the first glucose challenge (IPGTT): glucose 2 g/kg i.p. at 4.5 h
Pharmacokinetics = type: in vivo, mice; settings: n = 5; for delay of time to peak concentration: compared with insulin
[2] = Absorption and urine excretion of Cy7-labeled samples; type: in vivo, mice; settings: s.c., n = 3; for time at which fluorescence at the injected site was undetectable: live imaging
In vitro stability = type: physicochemical; settings: 1 mg/mL in PBS pH 7.4, 37 °C, 100 rpm, 80 h
Dynamic light scattering = type: physicochemical; settings: DLS in PBS, average of three measurements
diabetic mice = test: Long-term efficacy in diabetic mice; type: in vivo; settings: for kidney Masson staining, amount of collagen fiber / kidney PAS staining: Day 14; for kidney H&E pathological features: Day 14, insulin 1 mg/kg, di-PEGylated insulin 3 mg/kg
Outline: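 Diabetes was induced in C57BL/6 mice with STZ 50 mg/kg i.p. in 0.1 mol/L citrate pH 4.5 on 5 consecutive days; only mice with fasting glucose >16.7 mmol/L at 2 weeks were used. […] Serum glycated protein, CREA and BUN were measured by kit on Days 7 and 14. Day-14 kidneys were stained with H&E, PAS and Masson (200×). Dunnett-corrected ANOVA.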

healthy C57 mice = test: Biosafety in healthy mice; type: in vivo; settings: 2 weeks daily; for blood cell counts: n = 5 or 6
Outline: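 Body weight was recorded every 2 days. After two weeks, blood was collected and blood cell counts were run on an automated veterinary haematology analyser.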

[3] = diabetic mice, Iso-insulin ELISA

Chain of insulin receptor (P15208 28-748 limits assumed): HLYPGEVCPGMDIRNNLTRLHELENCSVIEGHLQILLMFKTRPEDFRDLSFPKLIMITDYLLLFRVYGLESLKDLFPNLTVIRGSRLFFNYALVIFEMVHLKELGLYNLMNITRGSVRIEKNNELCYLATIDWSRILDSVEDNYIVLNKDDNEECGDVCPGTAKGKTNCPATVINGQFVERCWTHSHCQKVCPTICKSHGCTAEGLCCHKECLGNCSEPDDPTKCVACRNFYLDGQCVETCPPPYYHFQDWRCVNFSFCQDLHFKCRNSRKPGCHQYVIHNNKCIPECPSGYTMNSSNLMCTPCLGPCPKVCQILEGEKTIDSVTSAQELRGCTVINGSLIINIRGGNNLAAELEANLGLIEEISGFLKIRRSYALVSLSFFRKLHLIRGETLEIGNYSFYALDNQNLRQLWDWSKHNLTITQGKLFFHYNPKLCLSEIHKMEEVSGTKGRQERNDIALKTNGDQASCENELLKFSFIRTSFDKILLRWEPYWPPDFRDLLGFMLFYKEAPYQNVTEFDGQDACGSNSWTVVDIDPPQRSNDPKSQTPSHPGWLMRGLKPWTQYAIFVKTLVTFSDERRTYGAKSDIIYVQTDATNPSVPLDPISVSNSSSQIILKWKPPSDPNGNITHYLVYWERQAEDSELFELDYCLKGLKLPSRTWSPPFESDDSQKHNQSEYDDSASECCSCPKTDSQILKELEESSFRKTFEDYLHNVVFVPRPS
Chain of insulin receptor (P15208 753-1372 partner limits assumed): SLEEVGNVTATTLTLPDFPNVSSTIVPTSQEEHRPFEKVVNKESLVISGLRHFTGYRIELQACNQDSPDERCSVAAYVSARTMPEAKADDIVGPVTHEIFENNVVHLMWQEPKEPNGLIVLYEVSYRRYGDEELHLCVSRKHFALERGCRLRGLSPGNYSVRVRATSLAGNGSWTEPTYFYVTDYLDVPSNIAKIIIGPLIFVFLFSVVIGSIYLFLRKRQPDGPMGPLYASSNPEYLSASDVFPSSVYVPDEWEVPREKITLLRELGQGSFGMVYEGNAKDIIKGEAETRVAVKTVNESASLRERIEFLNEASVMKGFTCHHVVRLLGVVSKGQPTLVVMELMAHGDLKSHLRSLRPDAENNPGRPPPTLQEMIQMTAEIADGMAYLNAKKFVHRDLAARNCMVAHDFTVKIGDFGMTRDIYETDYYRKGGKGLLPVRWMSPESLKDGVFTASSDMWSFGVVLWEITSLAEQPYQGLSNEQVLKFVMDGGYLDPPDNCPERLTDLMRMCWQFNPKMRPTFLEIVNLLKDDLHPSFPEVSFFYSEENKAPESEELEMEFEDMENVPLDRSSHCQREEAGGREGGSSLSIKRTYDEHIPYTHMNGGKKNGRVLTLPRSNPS

In the case of “di-PEGylated insulin: insulin conjugated with two PEG chains (MW 5000) at Lys B29 and Gly A1”, the Emax (insulin receptor) is reported as 63.5%, the “hypoglycemia in healthy mice” value (healthy C57BL/6 mice; s.c., 10 U/kg, fasted healthy mice, n = 6, threshold 3.3 mmol/L) is reported as “didn't suffer from hypoglycemia” and the “number of mice experiencing hypoglycemia within 4 h post-injection” value ([1]; 5 U/kg, STZ diabetic mice) is reported as “no mice”. The “duration of blood glucose management after a single dose” value ([1]; 15 U/kg, STZ diabetic mice, three IPGTT 2 g/kg) was “over 13 h”, the “time at which serum concentration was still detected” value (Pharmacokinetics; [3]) was 12 h and the “delay of time to peak concentration” value (Pharmacokinetics; [3]) was “approximately 1 h”. For the same substance, the “time at which urine fluorescence signals could still be detected” value ([2]; Cy7 0.1 mg/kg) was 12 h, the “time at which fluorescence at the injected site was undetectable” value [2] was 4 h and the “change in transmittance after the assay” value (In vitro stability) was “less than 2%”. For the same substance, the hydrodynamic size (Dynamic light scattering) was 8.3 ± 1.1 nm, the “glycated serum protein (GSP) level” value (diabetic mice; 2-week treatment, 3 mg/kg daily, n = 6) was “markedly reduced” and the “kidney Masson staining, amount of collagen fiber” value (diabetic mice) was “decreased”. For the same substance, the “kidney PAS staining” value (diabetic mice) was “preserved glomerular basement membrane”, the “kidney H&E pathological features” value (diabetic mice) was “somewhat attenuated” and the blood cell counts (healthy C57 mice) was “no noticeable change”.
In the case of “insulin: Recombinant human insulin (26 U/mg) from Tonghua Dongbao Pharmaceutical [reference compound]”, the Emax (insulin receptor) is reported as 100%, the “number of mice died from hypoglycemia” value (healthy C57BL/6 mice; s.c., 10 U/kg, healthy mice) is reported as 4 and the “dose at which mice started to suffer from notable hypoglycemia” value (healthy C57BL/6 mice; s.c., fasted healthy mice) is reported as 2 U/kg. The “number of mice experiencing hypoglycemia within 4 h post-injection” value ([1]; 5 U/kg, STZ diabetic mice) was 5, the “time for blood glucose to drop to the normoglycemic range” value ([1]; 5 U/kg) was at most 30 min and the “response to the first glucose challenge (IPGTT)” value ([1]; 5 U/kg) was “didn't show any efficacy in lowering blood glucose”. For the same substance, the “time at which serum concentration was essentially undetectable” value (Pharmacokinetics; healthy mice, insulin ELISA) was 4 h, the “fluorescence retention rate at the injected site” value ([2]; 4 h post-injection) was 50% and the “time of maximum urine fluorescence signal” value ([2]; Cy7 0.1 mg/kg, IVIS imaging of urine) was 2 h. The “time at which urine fluorescence was close to the background value” ([2]; Cy7 0.1 mg/kg) was 4 h, the hydrodynamic size (Dynamic light scattering) was 4.1 ± 0.2 nm and the “kidney Masson staining, amount of collagen fiber” value (diabetic mice) was “decreased”. For the same substance, the “kidney PAS staining” value (diabetic mice) was “thicker glomerular basement membrane and incomplete brush border”, the “kidney H&E pathological features” value (diabetic mice) was “somewhat attenuated” and the “inflammatory cell infiltration in the skin at the injection site” value (healthy C57 mice; H&E) was “No significant inflammatory cell infiltration”. For the same substance, the blood cell counts (healthy C57 mice) was “no noticeable change”.
In the case of “mono-PEGylated insulin: insulin conjugated with one PEG chain (MW 5000) at Lys B29”, the Emax (insulin receptor) is reported as 95.7%, the “increase in maximum tolerated dose” value (healthy C57BL/6 mice; healthy mice, from area under the hypoglycemia line, 10 U/kg vs 1 U/kg insulin) is reported as “didn't show a significant improvement” and the “number of mice died from hypoglycemia” value (healthy C57BL/6 mice; s.c., 10 U/kg, healthy mice) is reported as 5. The “dose at which mice started to suffer from notable hypoglycemia” value (healthy C57BL/6 mice; s.c., fasted healthy mice) was 2 U/kg, the “number of mice experiencing hypoglycemia within 4 h post-injection” value ([1]; 5 U/kg, STZ diabetic mice) was 4 and the “time for blood glucose to drop to the normoglycemic range” value ([1]; 5 U/kg) was at most 30 min. The “response to the following two additional IPGTTs” value ([1]; 5 U/kg, glucose 2 g/kg i.p. at 7.5 and 10.5 h) was “didn't exhibit glucose-lowering effects”, the “response to the first glucose challenge (IPGTT)” value ([1]; 5 U/kg) was “moderate efficacy but failed to lower blood glucose to normoglycemic levels” and the “delay of time to peak concentration” value (Pharmacokinetics; [3]) was “approximately 1 h”. For the same substance, the “time at which fluorescence at the injected site was undetectable” value [2] was 4 h.
